Data as given in ChEMBL document CHEMBL1177718, “Phosphoramidate ProTides of 2'-C-methylguanosine as highly potent inhibitors of hepatitis C virus. Study of their in vitro and in vivo properties” (J Med Chem, 2010).

What was measured:
[1] = tested on: Hepatitis C virus; test: Antiviral activity against HCV1b infected in human HuH7 cells assessed as inhibition of viral replication after 48 hrs by luciferase reporter gene assay; type: functional, organism-based, Hepacivirus hominis; details: genotype 1b, Huh-7, 48 h
Procedure, shortened: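 Huh7 cells carrying genotype 1b bicistronic subgenomic replicon, seeded 2 × 10⁴/well without G-418; compounds added 18-24 h later, 48 h exposure; 3× or 4× serial dilutions over 0.0001-10 μM in triplicate/quadruplicate; Renilla luciferase read-out versus untreated cells; EC₅₀ by four-parameter sigmoidal nonlinear regression; at least three independent assays.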

[2] = Metabolic stability in mouse plasma assessed as compound remaining at 1 ug/ml after 30 mins; type: ADME, cell-free; details: read-out: Stability
[3] = Metabolic stability in human intestine S9 fraction assessed as compound remaining at 10 uM after 30 mins by HPLC analysis in presence of NADP; type: ADME, tissue-based; details: read-out: Stability
[4] = Metabolic stability in human liver S9 fraction assessed as compound remaining at 10 uM after 30 mins by HPLC analysis in absence of NADP; type: ADME, subcellular; details: read-out: Stability
[5] = Metabolic stability in dog intestine S9 fraction assessed as compound remaining at 10 uM after 60 mins by HPLC analysis in absence of NADP; type: ADME, tissue-based, Canis lupus familiaris; details: read-out: Stability
Procedure, shortened: (§1)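 Liver or intestinal S9 at final 1 mg/mL in 50 mM potassium phosphate, with or without NADPH-regenerating system (1.3 mM NADP, 3.3 mM glucose-6-phosphate, 0.4 U/mL G6PDH, 3.3 mM MgCl₂); 10 min preincubation at 37 °C; compound at final 10 μM; samples at start and 60 min quenched in cold acetonitrile, centrifuged, HPLC; % parent remaining.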

[6] = Metabolic stability in dog liver S9 fraction assessed as compound remaining at 10 uM after 60 mins by HPLC analysis in absence of NADP; type: ADME, subcellular, Canis lupus familiaris; details: read-out: Stability; procedure, shortened: as §1
[7] = Metabolic stability in dog intestine S9 fraction assessed as compound remaining at 10 uM after 60 mins by HPLC analysis in presence of NADP; type: ADME, tissue-based, Canis lupus familiaris; details: read-out: Stability; procedure, shortened: as §1
[8] = Cytotoxicity against human HuH7 cells after 72 hrs by celltiter-glo assay; type: cell-based, Huh-7
Procedure, shortened: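 Replicon 1b Huh7 cells seeded 2 × 10⁴/well; after 24 h, 11 serial 2× dilutions from 100 μM (three repeats each) with no-compound control; 72 h at 37 °C, CO₂, log-phase growth; viability by CellTiter-Glo luminescence; CC₅₀ = concentration giving 50% signal.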

[9] = Metabolic stability in dog liver S9 fraction assessed as compound remaining at 10 uM after 60 mins by HPLC analysis in presence of NADP; type: ADME, subcellular, Canis lupus familiaris; details: read-out: Stability; procedure, shortened: as §1
[10] = Metabolic stability in human intestine S9 fraction assessed as compound remaining at 10 uM after 30 mins by HPLC analysis in absence of NADP; type: ADME, tissue-based; details: read-out: Stability
[11] = Metabolic stability in human liver S9 fraction assessed as compound remaining at 10 uM after 30 mins by HPLC analysis in presence of NADP; type: ADME, subcellular; details: read-out: Stability
[12] = Metabolic stability in cynomolgus monkey intestine S9 fraction assessed as compound remaining at 10 uM after 60 mins by HPLC analysis in absence of NADP; type: ADME, tissue-based, Macaca fascicularis; details: read-out: Stability; procedure, shortened: as §1
[13] = Metabolic stability in human intestine S9 fraction assessed as compound remaining at 10 uM after 60 mins by HPLC analysis in absence of NADP; type: ADME, tissue-based; details: read-out: Stability; procedure, shortened: as §1
[14] = Metabolic stability in rat intestine S9 fraction assessed as compound remaining at 10 uM after 60 mins by HPLC analysis in presence of NADP; type: ADME, tissue-based; details: read-out: Stability
Procedure, shortened: (§2)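 Rat liver or intestinal S9 at 1 mg/mL final in 50 mM potassium phosphate, with or without NADPH-regenerating system (final 1.3 mM NADP, 3.3 mM glucose-6-phosphate, 0.4 U/mL G6P dehydrogenase, 3.3 mM MgCl2). Preincubated 10 min at 37 °C with shaking, started with compound at 10 μM final. Samples taken at 0 and 60 min, quenched in cold acetonitrile, centrifuged, and parent disappearance measured by HPLC.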

[15] = Metabolic stability in cynomolgus monkey intestine S9 fraction assessed as compound remaining at 10 uM after 60 mins by HPLC analysis in presence of NADP; type: ADME, tissue-based, Macaca fascicularis; details: read-out: Stability; procedure, shortened: as §1
[16] = Metabolic stability in human liver S9 fraction assessed as compound remaining at 10 uM after 60 mins by HPLC analysis in presence of NADP; type: ADME, subcellular; details: read-out: Stability; procedure, shortened: as §1
[17] = Metabolic stability in cynomolgus monkey liver S9 fraction assessed as compound remaining at 10 uM after 60 mins by HPLC analysis in absence of NADP; type: ADME, subcellular, Macaca fascicularis; details: read-out: Stability; procedure, shortened: as §1
[18] = Metabolic stability in rat liver S9 fraction assessed as compound remaining at 10 uM after 60 mins by HPLC analysis in presence of NADP; type: ADME, subcellular; details: read-out: Stability; procedure, shortened: as §2
[19] = Metabolic stability in cynomolgus monkey liver S9 fraction assessed as compound remaining at 10 uM after 60 mins by HPLC analysis in presence of NADP; type: ADME, subcellular, Macaca fascicularis; details: read-out: Stability; procedure, shortened: as §1
[20] = Metabolic stability in human intestine S9 fraction assessed as compound remaining at 10 uM after 60 mins by HPLC analysis in presence of NADP; type: ADME, tissue-based; details: read-out: Stability; procedure, shortened: as §1
[21] = Metabolic stability in rat intestine S9 fraction assessed as compound remaining at 10 uM after 60 mins by HPLC analysis in absence of NADP; type: ADME, tissue-based; details: read-out: Stability; procedure, shortened: as §2
[22] = Metabolic stability in rat liver S9 fraction assessed as compound remaining at 10 uM after 60 mins by HPLC analysis in absence of NADP; type: ADME, subcellular; details: read-out: Stability; procedure, shortened: as §2
[23] = Metabolic stability in mouse plasma assessed as compound remaining at 1 ug/ml after 4 hrs; type: ADME, cell-free; details: read-out: Stability
[24] = Metabolic stability in human liver S9 fraction assessed as compound remaining at 10 uM after 60 mins by HPLC analysis in absence of NADP; type: ADME, subcellular; details: read-out: Stability; procedure, shortened: as §1
[25] = tested on: Liver; test: AUC (0 to 6 hrs) in ICR mouse liver at 50 mg/kg, po by LC-MS/MS analysis; type: ADME, organism-based; set-up: time < 6 hr, dose 50 mg/kg, route oral; details: in vivo
[26] = Cmax in ICR mouse plasma at 50 mg/kg, po by LC-MS/MS analysis; type: ADME, organism-based; set-up: dose 50 mg/kg, route oral
[27] = tested on: Plasma; test: Dose normalized AUC in ICR mouse plasma at 50 mg/kg, po by LC-MS/MS analysis; type: ADME, organism-based; set-up: dose 50 mg/kg, route oral; details: in vivo
[28] = species: Homo sapiens; test: Metabolic stability in human plasma assessed as compound remaining at 1 ug/ml after 30 mins
[29] = tested on: Liver; test: AUC (0 to 24 hrs) in ICR mouse liver at 50 mg/kg, po by LC-MS/MS analysis; type: ADME, organism-based; set-up: time < 24 hr, dose 50 mg/kg, route oral; details: in vivo
[30] = Metabolic stability in dog plasma assessed as compound remaining at 1 ug/ml after 30 mins; type: ADME, cell-free, Canis lupus familiaris; details: read-out: Stability
Procedure, shortened: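 Duplicate incubations; compound at final 1 μg/mL in plasma preincubated and kept at […]; samples taken at 30 or 240 min, quenched with ice-cold acetonitrile, centrifuged, supernatant diluted with water; parent quantified by LC-MS/MS (Polar-RP column, formic acid water/acetonitrile gradient, positive ion mode); % remaining reported.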

[31] = tested on: Liver; test: Dose normalized AUC in ICR mouse liver at 50 mg/kg, po by LC-MS/MS analysis; type: ADME, organism-based; set-up: dose 50 mg/kg, route oral; details: in vivo

| SMILES | EC50 [1] | remaining at 0.5 h, 1 ug/ml [2] | remaining at 1 h, 10 µM [5] | remaining at 1 h, 10 µM [6] | remaining at 1 h, 10 µM [7] | remaining at 1 h, 10 µM [9] | AUC [25] | Cmax [26] | AUC [27] | remaining at 0.5 h, 1 ug/ml [28] | remaining at 0.5 h, 1 ug/ml [30] | AUC [31] | CC50 at 72 h [8] | other results |
| --- | --- | --- | --- | --- | --- | --- | --- | --- | --- | --- | --- | --- | --- | --- |
| CC[C@H](C)[C@H](NP(=O)(OC[C@H]1O[C@@H](n2cnc3c(=O)[nH]c(N)nc32)[C@](C)(O)[C@@H]1O)Oc1cccc2ccccc12)C(=O)OCc1ccccc1 (stereo partly drawn) | 900 nM | 100% | 96% | 84% | 87% | 64% | – | – | – | – | – | – | > 50000 nM | remaining at 1 h, 10 µM [12]: 95%; remaining at 1 h, 10 µM [13]: 74%; remaining at 1 h, 10 µM [14]: 71%; remaining at 1 h, 10 µM [15]: 29%; remaining at 1 h, 10 µM [16]: 29%; remaining at 1 h, 10 µM [17]: 89%; remaining at 1 h, 10 µM [18]: 37%; remaining at 1 h, 10 µM [19]: 0%; remaining at 1 h, 10 µM [20]: 52%; remaining at 1 h, 10 µM [21]: 70%; remaining at 1 h, 10 µM [22]: 78%; remaining at 4 h, 1 ug/ml [23]: 95%; remaining at 1 h, 10 µM [24]: 83% |
| CC(C)[C@H](NP(=O)(OC[C@H]1O[C@@H](n2cnc3c(=O)[nH]c(N)nc32)[C@](C)(O)[C@@H]1O)Oc1cccc2ccccc12)C(=O)OC1CCCCC1 (stereo partly drawn) | 1000 nM | 95% | – | – | – | – | 815 ng·h/g | 185 ng/mL | 33 ng·h/mL | 97% | 95% | 77 ng·h/g | > 100000 nM | AUC [29]: 3860 ng·h/g |

Now those with a lower EC50 [1], led by results:

| EC50 [1] | remaining at 0.5 h, 1 ug/ml [2] | remaining at 1 h, 10 µM [5] | remaining at 1 h, 10 µM [6] | remaining at 1 h, 10 µM [7] | remaining at 1 h, 10 µM [9] | AUC [25] | Cmax [26] | AUC [27] | remaining at 0.5 h, 1 ug/ml [28] | remaining at 0.5 h, 1 ug/ml [30] | AUC [31] | SMILES | CC50 at 72 h [8] | other results |
| --- | --- | --- | --- | --- | --- | --- | --- | --- | --- | --- | --- | --- | --- | --- |
| 120 nM | 2% | 33% | 48% | 12% | 14% | – | – | – | – | – | – | CC(C)C[C@H](NP(=O)(OC[C@H]1O[C@@H](n2cnc3c(=O)[nH]c(N)nc32)[C@](C)(O)[C@@H]1O)Oc1cccc2ccccc12)C(=O)OCc1ccccc1 (stereo partly drawn) | > 50000 nM | remaining at 0.5 h, 10 µM [3]: 8%; remaining at 0.5 h, 10 µM [4]: 44%; remaining at 0.5 h, 10 µM [10]: 28%; remaining at 0.5 h, 10 µM [11]: 0% |
| 430 nM | 69% | – | – | – | – | 880 ng·h/g | 518 ng/mL | 49 ng·h/mL | 77% | 100% | 18 ng·h/g | CC(C)[C@H](NP(=O)(OC[C@H]1O[C@@H](n2cnc3c(=O)[nH]c(N)nc32)[C@](C)(O)[C@@H]1O)Oc1cccc2ccccc12)C(=O)OCc1ccccc1Cl (stereo partly drawn) | > 100000 nM | – |
| 620 nM | 94% | – | – | – | – | 920 ng·h/g | 339 ng/mL | 88 ng·h/mL | 95% | 89% | 18 ng·h/g | CC(C)[C@H](NP(=O)(OC[C@H]1O[C@@H](n2cnc3c(=O)[nH]c(N)nc32)[C@](C)(O)[C@@H]1O)Oc1cccc2ccccc12)C(=O)OCc1ccc(Cl)cc1 (stereo partly drawn) | – | – |
